Source: ChEMBL document CHEMBL1127697, “New N alpha-guanidinobenzoyl derivatives of hirudin-54-65 containing stabilized carboxyl or phosphoryl groups on the side chain of phenylalanine-63” (1994)
Residues, ends and D or L forms follow the SMILES beside them.

Columns and labels:
Assay type in all cases: functional
Rattus norvegicus [1] = experiment: Activated partial thromboplastin time at 1.5 min following intravenous administration in rats at a dose 8 mg/kg
Method in brief: (§1)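 Sprague-Dawley rats (300–400 g) anesthetized with pentobarbital sodium (60 mg/kg ip). Peptide (1 mL) given iv via cannulated jugular vein. Carotid blood (1.5 mL) drawn 30 min before and at 1.5–60 min after dosing, then centrifuged 15 min at 3000g to platelet-poor plasma. APTT read on a coagulometer: plasma mixed with thromboplastin at 37 °C. Expressed as % of untreated animals; n = 4–6 independent experiments.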

Rattus norvegicus [2] = experiment: Activated partial thromboplastin time at 60 min following intravenous administration in rats at a dose 8 mg/kg; method in brief: as §1
Rattus norvegicus [3] = experiment: Activated partial thromboplastin time at 15 min following intravenous administration in rats at a dose 8 mg/kg; method in brief: as §1
Rattus norvegicus [4] = experiment: Activated partial thromboplastin time at 30 min following intravenous administration in rats at a dose 8 mg/kg; method in brief: as §1
Rattus norvegicus [5] = species on record: Rattus norvegicus; experiment: Concentration that doubles thrombin time (inhibition of fibrin clot) in rats
Method in brief: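 Plasma was incubated 2 min at 37 °C with inhibitor or vehicle, then thrombin (1.5 NIH/mL) was added and clotting time read on a coagulometer. Value is the µM concentration that doubles thrombin time relative to the no-inhibitor control.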

Rattus norvegicus [6] = experiment: Activated partial thromboplastin time at 3 min following intravenous administration in rats at a dose 8 mg/kg; method in brief: as §1
Rattus norvegicus [7] = experiment: Activated partial thromboplastin time at 5 min following intravenous administration in rats at a dose 8 mg/kg; method in brief: as §1

SMILES | Baseline (Rattus norvegicus [1]) [%] | Baseline (Rattus norvegicus [2]) [%] | Baseline (Rattus norvegicus [3]) [%] | Baseline (Rattus norvegicus [4]) [%] | Ctt2 (Rattus norvegicus [5]) [µM] | Baseline (Rattus norvegicus [6]) [%] | Baseline (Rattus norvegicus [7]) [%]
CC[C@H](C)[C@H](NC(=O)C1C2CCC(CC2)N1C(=O)[C@H](CCC(=O)O)NC(=O)[C@H](Cc1ccccc1)NC(=O)[C@H](CC(=O)O)NC(=O)CNC(=O)c1ccc(NC(=N)N)cc1)C(=O)N1CCC[C@H]1C(=O)N[C@@H](CCC(=O)O)C(=O)N[C@@H](CCC(=O)O)C(=O)N[C@@H](Cc1ccc(O)cc1P(=O)(O)O)C(=O)N[C@@H](CC(C)C)C(=O)N[C@H](CCC(=O)O)C(=O)O (stereo partly drawn) | 265 | 163 | 192 | 164 | 4 | 244 | 217
CC[C@H](C)[C@H](NC(=O)C1C2CCC(CC2)N1C(=O)[C@H](CCC(=O)O)NC(=O)[C@H](Cc1ccccc1)NC(=O)[C@H](CC(=O)O)NC(=O)CNC(=O)c1ccc(NC(=N)N)cc1)C(=O)N1CCC[C@H]1C(=O)N[C@@H](CCC(=O)O)C(=O)N[C@@H](CCC(=O)O)C(=O)N[C@@H](Cc1ccc(O)cc1)C(=O)N[C@@H](CC(C)C)C(=O)N[C@H](CCC(=O)O)C(=O)O (stereo partly drawn) | 158 | 96 | 115 | 111 | 4.8 | 145 | 133
CC[C@H](C)[C@H](NC(=O)C1C2CCC(CC2)N1C(=O)[C@H](CCC(=O)O)NC(=O)[C@H](Cc1ccccc1)NC(=O)[C@H](CC(=O)O)NC(=O)CNC(=O)c1ccc(NC(=N)N)cc1)C(=O)N1CCC[C@H]1C(=O)N[C@@H](CCC(=O)O)C(=O)N[C@@H](CCC(=O)O)C(=O)N[C@@H](Cc1ccc(CC(=O)O)cc1)C(=O)N[C@@H](CC(C)C)C(=O)N[C@H](CCC(=O)O)C(=O)O (stereo partly drawn) | 213 | 118 | 149 | 141 | 1 | 205 | 188
CC[C@H](C)[C@H](NC(=O)C1C2CCC(CC2)N1C(=O)[C@H](CCC(=O)O)NC(=O)[C@H](Cc1ccccc1)NC(=O)[C@H](CC(=O)O)NC(=O)CNC(=O)c1ccc(NC(=N)N)cc1)C(=O)N1CCC[C@H]1C(=O)N[C@@H](CCC(=O)O)C(=O)N[C@@H](CCC(=O)O)C(=O)N[C@@H](Cc1ccc(P(=O)(O)O)cc1)C(=O)N[C@@H](CC(C)C)C(=O)N[C@H](CCC(=O)O)C(=O)O (stereo partly drawn) | 252 | 187 | 200 | 181 | 2.8 | 225 | 217
CC[C@H](C)[C@H](NC(=O)C1C2CCC(CC2)N1C(=O)[C@H](CCC(=O)O)NC(=O)[C@H](Cc1ccccc1)NC(=O)[C@H](CC(=O)O)NC(=O)CNC(=O)c1ccc(NC(=N)N)cc1)C(=O)N1CCC[C@H]1C(=O)N[C@@H](CCC(=O)O)C(=O)N[C@@H](CCC(=O)O)C(=O)N[C@@H](Cc1ccc(OP(=O)(O)O)cc1)C(=O)N[C@@H](CC(C)C)C(=O)N[C@H](CCC(=O)O)C(=O)O (stereo partly drawn) | 201 | 107 | 125 | 110 | 0.9 | 162 | 147
CC[C@H](C)[C@H](NC(=O)C1C2CCC(CC2)N1C(=O)[C@H](CCC(=O)O)NC(=O)[C@H](Cc1ccccc1)NC(=O)[C@H](CC(=O)O)NC(=O)CNC(=O)c1ccc(NC(=N)N)cc1)C(=O)N1CCC[C@H]1C(=O)N[C@@H](CCC(=O)O)C(=O)N[C@@H](CCC(=O)O)C(=O)N[C@@H](Cc1ccc(O)cc1)C(=O)N[C@@H](CC(C)C)C(=O)O (stereo partly drawn) (HELM PEPTIDE1{[N=C(N)Nc1ccc(C(=O)[*:2])cc1].G.D.F.E.[O=C(C1C2CCC(CC2)N1[*:1])[*:2]].I.P.E.E.Y.L}$$$$V2.0) | 136 | 98 | 108 | 100 | 16.5 | 123 | 115
CC[C@H](C)[C@H](NC(=O)C1C2CCC(CC2)N1C(=O)[C@H](CCC(=O)O)NC(=O)C(Cc1ccccc1)NC(=O)[C@H](CC(=O)O)NC(=O)CNC(=O)c1ccc(NC(=N)N)cc1)C(=O)N1CCC[C@H]1C(=O)N[C@@H](CCC(=O)O)C(=O)N[C@@H](CCC(=O)O)C(=O)N[C@H](Cc1ccc(CC(=O)O)cc1)C(=O)N[C@@H](CC(C)C)C(=O)N[C@H](CCC(=O)O)C(=O)O (stereo in doubt) | – | – | – | – | 50 | – | –
